High-throughput results deposited in PubChem by several laboratories.
Compounds with a hit are over-represented: about 6.7% of the library has one in this group of screens.
Beta apoptosis: blocks beta cell apoptosis; protection from apoptosis, % (concentration not given with the values); INS-1E cytokine-induced death, ATP luminescence, 48 h; percent of positive-control rescue, neutral wells zero; actives 0.8% (n = 300,000);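 active = Every replicate reaches about 75%, or at least half do and their mean reaches it too, limit read from the data; inconclusive = At least half of replicates reach the limit but their mean does not; inactive = Under half of replicates reach the limit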;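 also: higher means more ATP so stronger rescue from cytokine killing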
CHOP inhibitor: inhibitors of CHOP induction in ER stress response | AID 2732 | inhibition, % at 10 µM | actives 3.8% (n = 220,000) | CHO-K1 CHOP-promoter luciferase, tunicamycin-induced, 15-18 h;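 active = compounds that reduced the stress-induced luciferase reporter signal by more than about 70% of percent inhibition, limit read from the data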
PREPL inhibitor: inhibits the human prolyl oligopeptidase-like enzyme | Q4J6C6 | recombinant PREPL, fluorescence polarization activity-based probe | inhibition, % at 5.96 µM | actives 0.68% (n = 320,000) | AID 2751; in the data active = inhibition above about 43%
Target sequence (Q4J6C6 whole entry, looked up): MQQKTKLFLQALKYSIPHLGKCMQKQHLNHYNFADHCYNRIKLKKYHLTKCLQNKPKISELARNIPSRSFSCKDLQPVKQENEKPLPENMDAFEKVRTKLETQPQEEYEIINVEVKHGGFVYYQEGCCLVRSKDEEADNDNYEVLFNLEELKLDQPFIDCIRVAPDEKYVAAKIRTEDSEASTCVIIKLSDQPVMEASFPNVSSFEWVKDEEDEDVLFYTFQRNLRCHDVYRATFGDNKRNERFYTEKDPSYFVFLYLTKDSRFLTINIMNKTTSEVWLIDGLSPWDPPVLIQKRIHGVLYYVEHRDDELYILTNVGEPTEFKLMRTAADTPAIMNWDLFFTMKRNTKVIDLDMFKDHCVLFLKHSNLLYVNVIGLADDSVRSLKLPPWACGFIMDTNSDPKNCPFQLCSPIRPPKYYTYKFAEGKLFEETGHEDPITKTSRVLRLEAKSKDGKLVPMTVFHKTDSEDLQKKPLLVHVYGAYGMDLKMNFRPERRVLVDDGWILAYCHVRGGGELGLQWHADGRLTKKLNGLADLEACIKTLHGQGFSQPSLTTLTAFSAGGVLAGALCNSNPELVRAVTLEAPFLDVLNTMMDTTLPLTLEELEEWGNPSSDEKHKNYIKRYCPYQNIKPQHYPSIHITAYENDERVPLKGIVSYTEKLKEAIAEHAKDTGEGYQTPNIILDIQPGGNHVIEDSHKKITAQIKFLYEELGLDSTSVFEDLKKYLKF
T cruzi repl: T. cruzi replication inhibition. T. cruzi beta-gal in NIH3T3, luminescence, 90 h. inhibition, % (test concentration not listed). actives 1.4% (n = 300,000);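 active = mean inhibition across valid replicates above about 55%, limit read from the data; inconclusive = mean below that limit but half or more replicates reach it; inactive = mean below it, under half of replicates reach it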;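 also: signal also drops with host cell toxicity which is not excluded here; higher percent means less beta-gal luminescence so fewer parasites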
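Read-out: Parasite load inhibition, % | Test system: Mouse NIH/3T3 fibroblasts infected with β-gal-expressing T. cruzi Tulahuen C4 | Amount: 5,000 cells/well | Medium: DMEM, 2% fetal bovine serum | Signal: GalScreen β-gal luminescence, detergent lysis, 60 min | Timing: 3 h attach, ≥90 h co-culture | Also added: Tulahuen C4 trypomastigotes, 5000/well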
CSC inhib: cancer stem cell inhibition | cancer stem cell-like cells viability, luminescence | inhibition, % at 7.5 µM | actives 1.1% (n = 300,000) | AID 2717; in the data active = inhibition above about 75%; inconclusive = no clear call, values can overlap the other calls; tested in HMLE shEcad cells
GRIN3A LBD mod: modulates the human NR3A ligand-binding domain; NR3A LBD differential scanning fluorimetry, Tm shift; 0% = protein alone, 100% = glycine-bound protein; Tm shift relative to glycine control, % at 25 µM; actives 2.5% (n = 340,000);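 active = melting temperature shift of at least 10% of the positive control shift, at one fixed dose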
A number is an active result; i = inactive; ? = inconclusive; nt = not tested or not shown.

SMILES | Beta apoptosis | CHOP inhibitor | PREPL inhibitor | T cruzi repl | CSC inhib | GRIN3A LBD mod
O=C(Nc1ccc(C(F)(F)F)cc1)C1CCN(S(=O)(=O)c2ccc(N3CCCC3=O)cc2)CC1 | 100.9 | nt | i | i | i | i
COc1ccc(-c2cc(C(=O)Nc3c(C)nn(Cc4ccc(Cl)cc4)c3C)no2)cc1 | i | 80.8 | i | i | nt | i
COc1cc(SC)ccc1C(=O)Nc1ccc2ncccc2c1 | i | nt | i | i | i | i
COc1cc(-c2noc(C)c2/C=C/c2ccc(N)cc2)cc(OC)c1OC | i | nt | i | i | i | i
COc1ccc(C(=O)C2CCCN(Cc3cnc(N4CCOCC4)s3)C2)c(OC)c1 (configuration not stated) | i | i | i | 61 | i | i
Cc1cc(C)n(CCNC(=O)CC2C(=O)NCCN2CC2CCCCC2)n1 (configuration not stated) | i | i | i | i | i | i
O=C(/C=C/Nc1ccc(Br)cn1)c1cccc(OC(F)F)c1 | i | nt | i | nt | i | 14
COC(=O)[C@@H](Cc1c[nH]c2ccccc12)NCc1cccc(B(O)O)c1 | nt | nt | nt | nt | nt | i
COc1ccc(-c2cc3nc4n(c(=O)c3s2)CCC4)cc1 | i | i | i | i | i | i
CC(=O)NC(c1ccco1)c1cc(F)c2cccnc2c1O (configuration not stated) | 82 | nt | i | nt | i | i
Cc1ccc(CNC(=O)COc2ccc(S(=O)(=O)N3CCOCC3)cc2)cc1 | i | nt | i | i | i | 10
OC(COCC(F)(F)C(F)(F)C(F)(F)C(F)F)Cn1c2ccc(Cl)cc2c2cc(Cl)ccc21 (configuration not stated) | nt | i | i | i | 116 | 19
C/C(=N\NC(=S)Nc1ccccc1C)c1cc2ccccc2o1 | 78 | i | i | 59 | i | i
Nc1[nH]ncc1-c1ccc(F)cc1 | i | i | i | i | i | i
Cc1cccc(C(=O)Oc2ccc(/C=N/NC(=O)c3ccncc3)cc2)c1 | i | i | i | i | i | i
CCOc1ccccc1C(=O)NC(C(=O)NCCc1ccccn1)C(C)C (configuration not stated) | i | nt | i | nt | i | i
COc1ccc(C(=O)Nc2nc(-c3ccccn3)cs2)cc1S(=O)(=O)N1CCOCC1 | i | nt | i | nt | i | i
Cc1ccc(/C=N/N(C)C2=NS(=O)(=O)c3ccccc32)o1 | i | i | i | i | i | nt
CC(C)c1ccc(-c2nc3ccccc3s2)cc1 | i | 93 | i | i | i | i
Cc1cc(C)n2nc(C(=O)OCC(=O)NCc3ccc(F)cc3)nc2n1 | i | nt | i | nt | i | i
C=CCN(Cc1ccc(Cl)s1)C(=O)c1cc(S(=O)(=O)N2CCOCC2)ccc1F | i | nt | i | nt | nt | i
C=CCNc1cc(F)ccc1S(=O)(=O)NCC=C | nt | nt | nt | nt | nt | i
CC1CCCCC1NS(=O)(=O)c1ccc(S(=O)(=O)NCc2ccncc2)cc1 (configuration not stated) | 77 | nt | i | i | nt | i
CCOc1ccc(/C=C2\SC(=S)N(CCC(=O)O)C2=O)cc1 | i | 84 | i | i | i | i
Cc1ccc(C(=O)OCC(=O)Nc2ccccc2)cc1NC(=O)c1ccco1 | i | i | i | i | i | i
SMILES | Beta apoptosis | CHOP inhibitor | PREPL inhibitor | T cruzi repl | CSC inhib | GRIN3A LBD mod
O=C(Nc1ccc2c(c1)OCO2)c1ccc(Cl)c(S(=O)(=O)N2CCOCC2)c1 | i | nt | i | i | i | 18
CC(C)(C)S(=O)(=O)N1C[C@@H]2C(=CC[C@H]3C(=O)N(c4ccccc4)C(=O)[C@@H]23)[C@@H]1CCO | nt | nt | nt | nt | nt | i
O=C(N/N=C/c1c(O)ccc2ccccc12)c1ccc(CO)nc1 | nt | nt | i | i | 87.1 | i
CC(C)(C)OC(=O)N1CCC2(CC1)Oc1ccc(Cl)cc1C(=O)C21CC(c2ccc(Cl)cc2)=NO1 (configuration not stated) | i | nt | i | i | i | i
Cc1c(C(=O)OCC(=O)Nc2ccc(C(N)=O)cc2)cccc1[N+](=O)[O-] | i | i | i | i | i | i
Cc1ccc(SCC2(O)CCN(S(=O)(=O)c3ccc(Cl)cc3)CC2)cc1 | i | 81.4 | i | i | i | i
COc1ccc(NC(C)=O)c([N+](=O)[O-])c1[N+](=O)[O-] | nt | nt | nt | nt | nt | 14
N#CCC(CNc1ncc(C(F)(F)F)cc1Cl)OC(=O)c1ccc(Cl)cc1Cl (configuration not stated) | i | i | i | i | i | 14
O=C(OCC(=O)N1CCN(c2ccccc2)CC1)c1ccc2ccccc2n1 | i | i | i | i | i | 14.2
O=C(N/N=C/c1ccc([N+](=O)[O-])o1)c1ccccc1-n1cccc1 | i | nt | i | 67 | i | i
O=C1NC(Cc2ccccc2)c2nc3ccc(Br)cc3c(=O)n2-c2cc(Cl)ccc21 (configuration not stated) | i | nt | i | nt | nt | nt
CCOC(=O)c1ccc(-n2c(C)nc3c(cnn3-c3ccccc3Cl)c2=O)cc1 | i | i | i | i | i | i
CC(C)C(=O)NC(=S)Nc1ccccc1N1CCN(C(=O)c2ccc(Cl)cc2)CC1 | i | i | i | 64 | i | i
C/C(=N\Nc1nc(-c2ccccn2)nc2ccccc12)c1ccc(F)cc1 | 87.5 | i | i | i | 82.2 | i
CCN(CC(=O)Nc1ccc2c(c1)OCCO2)C(=O)c1ccc(C)c(S(=O)(=O)N2CCOCC2)c1 | i | nt | i | i | i | i
O=[N+]([O-])c1ccc(C=NNc2ccccc2)cc1 | nt | nt | nt | nt | nt | 34
COc1cc(Cl)ccc1OCc1cc(C(=O)N(C)Cc2nnc(C)o2)no1 | nt | nt | i | i | i | 10
COc1ccc(NS(=O)(=O)c2ccc(N3CCOCC3)c(NC(=O)c3ccccc3Cl)c2)cc1 | i | i | i | i | i | i
CN1/C(=C\C=N\NC(=O)c2cccnc2)C(C)(C)c2ccccc21 | i | i | i | i | i | i
Cc1cc(S(=O)(=O)N2CCOCC2)ccc1OCC(=O)NCc1ccccn1 | nt | nt | i | i | i | i
COc1cc(C(=O)COC(=O)C2CCN(c3ccc(C(F)(F)F)cn3)CC2)ccc1OC(F)F | i | nt | i | i | i | 11
C(=N\N1CCOCC1)/c1cccs1 | i | i | i | i | i | i
